Source: ChEMBL document CHEMBL3734686, “Synthesis, Photophysical Properties, and Biological Evaluation of trans-Bisthioglycosylated Tetrakis(fluorophenyl)chlorin for Photodynamic Therapy” (J Med Chem, 2015)
Calls of active or inactive are those of the source.

How the values were obtained:
Stomach = assay: Drug uptake in BALB/c mouse stomach implanted with mouse 4T1 cells assessed per gram of tissue at 0.18 mg/kg, ip after 72 hrs by HPLC-based fluorescence analysis; assay type: ADME, organism-based; conditions: in vivo
In short: (§1)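 Female BALB/c mice with 4T1 cells (1 × 10^6 in HBSS) implanted in left rear thigh; single i.p. dose, 7 in ethanol/PEG400/H2O (2/3/5) with 0.1% DMSO, mono-L-aspartyl chlorin e6 in saline; kept dark until sacrifice. Tissues washed, frozen, homogenized in CH3OH/DMSO/H2O (32/8/1), centrifuged 2300×g; supernatant analysed by HPLC with fluorescence detection; three animals per time point.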

Lung = assay: Drug uptake in BALB/c mouse lung implanted with mouse 4T1 cells assessed per gram of tissue at 0.18 mg/kg, ip after 24 hrs by HPLC-based fluorescence analysis; assay type: ADME, organism-based; conditions: in vivo
In short: (§2)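 Female BALB/c mice bearing 4T1 thigh tumours received an i.p. dose in ethanol/PEG400/H2O (2/3/5) with 0.1% DMSO, or in saline, and were kept dark until killed. Tissues were weighed (100 mg), homogenised in CH3OH/DMSO/H2O (32/8/1) and centrifuged twice at 2300×g at 4°C. Supernatants were analysed by HPLC with fluorescence detection (λex 404/λem 654 nm or λex 400/λem 666 nm). n = 3 per time point.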

4T1 [1] = assay: Drug uptake in mouse 4T1 cells implanted in BALB/c mouse assessed per gram of tissue at 0.18 mg/kg, ip after 24 hrs by HPLC-based fluorescence analysis; assay type: ADME, organism-based; conditions: in vivo; in short: as §1
4T1 [2] = assay: Antiangiogenic activity against mouse 4T1 cells implanted in BALB/c mouse at 0.045 mg/kg, ip administered for 48 hrs followed by irradiation at 48 J/cm2 measured after 6 days by hematoxylin/eosin-staining based microscopic analysis; assay type: functional, organism-based
In short: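 4T1 cells (1 × 10^6 in HBSS) were implanted in the left rear thigh of female BALB/c mice. At 48 h after i.p. dosing at 31.25 nmol·kg−1 in ethanol/PEG400/H2O (2/3/5) with 0.1% DMSO, the tumour was irradiated with a 100-W halogen lamp (λ > 500 nm, 48 J·cm−2). Skin with tumour was taken 6 days later, fixed in 4% paraformaldehyde, paraffin-embedded, cut into 7-µm sections, H&E-stained and examined by light microscopy.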

[3] = Induction of reactive oxygen generation assessed as quantum yield of hydrogen peroxide generation in O2 saturated PBS containing 1% DMSO under photoirradiation by spectrometry relative to control hematoporphyrin; assay type: physicochemical; conditions: buffer
In short: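 Photosensitizer (1.00 µM) with HPF (2.00 µM) in PBS containing 1% DMSO, oxygenated 1 min, irradiated with 100-W halogen lamp through λ>500 nm cutoff filter at 37°C; hematoporphyrin as reference.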

Heart = assay: Drug uptake in BALB/c mouse heart implanted with mouse 4T1 cells assessed per gram of tissue at 0.18 mg/kg, ip after 48 hrs by HPLC-based fluorescence analysis; assay type: ADME, organism-based; conditions: in vivo; in short: as §2

Drug uptake (Stomach): 7 ng
Drug uptake (Lung): 29 ng/g
Drug uptake (4T1 [1]): 3 ng
Ratio [3]: 0.18
Drug uptake (Heart): 2.1 ng/g
SMILES: CN1CC2C3=N/C(=C(/c4c(F)c(F)c(S[C@@H]5O[C@H](CO)[C@@H](O)[C@H](O)[C@H]5O)c(F)c4F)C4=N/C(=C(/c5c(F)c(F)c(F)c(F)c5F)c5ccc([nH]5)/C(c5c(F)c(F)c(S[C@@H]6O[C@H](CO)[C@@H](O)[C@H](O)[C@H]6O)c(F)c5F)=C5/C=CC(=N5)C3c3c(F)c(F)c(F)c(F)c3F)C=C4)C2C1 (stereo partly specified)
Activity (4T1 [2]): Active
